# Test results as given in ChEMBL document CHEMBL5150051, “Identification and Characterization of a Novel Indoleamine 2,3-Dioxygenase 1 Protein Degrader for Glioblastoma” (J Med Chem, 2022).
# Calls of active or inactive are those of the source. The rule behind the calls is not given here.
# Tests used:
# Ido1/Crbn (Mus musculus) = Ido1/Crbn (Mus musculus) (UniProt P28776+Q8C7D2); test: Protac activity at CRBN/IDO1 non-enzyme mediated p65 phosphorylation in mouse GL261 cells expressing IDO1 cDNA measured at 0.1 to 10 uM after 24 hrs by Western blotting analysis; conditions: dose 0.1-10 µM
# Ido1/Crbn (Mus musculus), sequence (P28776 whole entry, looked up): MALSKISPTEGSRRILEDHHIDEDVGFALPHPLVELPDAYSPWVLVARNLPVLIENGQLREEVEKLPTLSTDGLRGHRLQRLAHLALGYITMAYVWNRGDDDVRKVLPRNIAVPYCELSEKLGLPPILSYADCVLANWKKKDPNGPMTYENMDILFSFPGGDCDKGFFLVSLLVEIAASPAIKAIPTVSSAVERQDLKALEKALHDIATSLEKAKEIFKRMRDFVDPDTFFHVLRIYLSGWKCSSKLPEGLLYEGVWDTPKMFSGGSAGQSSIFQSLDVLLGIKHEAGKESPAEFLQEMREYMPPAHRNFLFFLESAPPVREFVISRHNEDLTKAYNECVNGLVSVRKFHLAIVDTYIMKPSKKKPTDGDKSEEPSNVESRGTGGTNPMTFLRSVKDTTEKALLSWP
# Ido1/Crbn (Mus musculus), sequence (Q8C7D2 whole entry, looked up): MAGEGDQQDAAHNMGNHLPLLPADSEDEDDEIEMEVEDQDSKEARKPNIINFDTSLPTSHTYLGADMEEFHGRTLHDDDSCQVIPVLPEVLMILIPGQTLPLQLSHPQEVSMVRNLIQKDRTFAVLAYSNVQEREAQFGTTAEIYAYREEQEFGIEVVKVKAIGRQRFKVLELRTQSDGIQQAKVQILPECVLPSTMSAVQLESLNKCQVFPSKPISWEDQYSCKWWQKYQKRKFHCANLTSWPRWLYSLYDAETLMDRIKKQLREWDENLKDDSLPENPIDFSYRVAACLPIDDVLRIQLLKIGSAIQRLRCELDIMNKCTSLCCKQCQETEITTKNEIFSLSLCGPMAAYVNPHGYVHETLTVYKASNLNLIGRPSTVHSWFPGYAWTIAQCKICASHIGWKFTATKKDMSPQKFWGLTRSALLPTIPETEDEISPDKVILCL
# [1] = target: T1, Protein cereblon/Indoleamine 2,3-dioxygenase 1 (Homo sapiens, UniProt P14902+Q96SW2); test: Protac activity at CRBN/IDO1 in human U87 cells assessed as decrease in phosphorylated NF-kappaB p65 in nucleus at 1 to 10 uM measured after 24 hrs by Western blot analysis; format: cell-based; conditions: dose 1-10 µM
# T1 sequence (P14902 whole entry, looked up): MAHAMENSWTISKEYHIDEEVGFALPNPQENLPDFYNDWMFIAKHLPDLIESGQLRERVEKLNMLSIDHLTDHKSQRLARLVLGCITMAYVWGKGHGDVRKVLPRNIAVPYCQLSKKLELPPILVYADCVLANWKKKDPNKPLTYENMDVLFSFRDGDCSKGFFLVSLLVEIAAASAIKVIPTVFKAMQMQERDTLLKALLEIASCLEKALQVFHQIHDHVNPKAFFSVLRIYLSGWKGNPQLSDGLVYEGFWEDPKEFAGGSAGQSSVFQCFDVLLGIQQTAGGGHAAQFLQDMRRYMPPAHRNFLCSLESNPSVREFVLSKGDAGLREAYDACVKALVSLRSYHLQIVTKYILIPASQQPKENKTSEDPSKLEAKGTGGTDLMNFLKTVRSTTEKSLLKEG
# T1 sequence (Q96SW2 whole entry, looked up): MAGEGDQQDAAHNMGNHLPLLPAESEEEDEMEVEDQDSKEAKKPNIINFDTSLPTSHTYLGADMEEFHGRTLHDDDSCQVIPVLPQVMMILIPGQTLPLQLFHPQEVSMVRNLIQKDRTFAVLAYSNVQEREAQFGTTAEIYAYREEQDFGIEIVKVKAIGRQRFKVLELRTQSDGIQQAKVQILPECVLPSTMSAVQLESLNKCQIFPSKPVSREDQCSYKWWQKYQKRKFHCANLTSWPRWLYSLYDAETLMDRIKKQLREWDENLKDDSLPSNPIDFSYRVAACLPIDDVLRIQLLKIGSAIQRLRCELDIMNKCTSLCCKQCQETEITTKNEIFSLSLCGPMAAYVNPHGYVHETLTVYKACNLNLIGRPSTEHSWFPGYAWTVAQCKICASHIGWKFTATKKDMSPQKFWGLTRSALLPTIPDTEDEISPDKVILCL
# [2] = Drug uptake in C57BL/6 mouse brain at 10 to 100 mg/kg, ip treated 5 days/week for 3 weeks by LC/MS/MS analysis; format: ADME, organism-based; conditions: in vivo, 504 h, dose 10-100 mg/kg
# In short: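 Male C57BL/6 mice dosed ip at 10, 25, 50 or 100 mg/kg, 5 days/week for 3 weeks, alongside vehicle. After 3 weeks, serum and brain homogenate were analysed by mass spectrometry for drug level; mean ± SEM, n = 3 mice/dose.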
# [3] = target: Indoleamine 2,3-dioxygenase 1 (Homo sapiens, UniProt P14902); test: Binding affinity to IDO1 (unknown origin) assessed as dissociation constant by bio-layer interferometry assay
# Indoleamine 2,3-dioxygenase 1, sequence (P14902 whole entry): as the sequence (P14902 whole entry, looked up) above
# In short: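 Bio-layer interferometry measured binding to IDO1 at 30 °C in PBS with 0.5% DMSO. Kd, kon and koff were derived.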
# [4] = target: T1, Protein cereblon/Indoleamine 2,3-dioxygenase 1; test: Protac activity at CRBN/IDO1 in 50 ng/mL IFNgamma-stimulated human U87 cells assessed as IDO1 degradation by measuring decrease in protein level measured at 0.1 to 10 uM after 24 hrs by Western blotting analysis; conditions: dose 0.1-10 µM
# [5] = target: T1, Protein cereblon/Indoleamine 2,3-dioxygenase 1; test: Protac activity at CRBN/IDO1 non-enzyme mediated NF-kappaB signal in IFNgamma-stimulated human MDA-MB-231 cells assessed as decrease in p65 phosphorylation at 0.1 to 10 uM measured after 24 hrs Western blotting assay; format: cell-based; conditions: dose 0.1-10 µM
# In short: (§1)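 IFNγ-stimulated cells were induced for 24 h, then treated at several concentrations for 24 h. Lysates were western blotted for IDO1, phospho-p65, total p65 and GAPDH.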
# [6] = target: T1, Protein cereblon/Indoleamine 2,3-dioxygenase 1; test: Protac activity at IDO1/CRBN in IFNgamma-stimulated human U87 cells assessed as IDO1 degradation at 10 uM measured after 24 hrs by Western blotting analysis relative to control; format: cell-based
# In short: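 U87 GBM cells primed with human IFNγ 50 ng/mL for 24 h, then exposed to PROTAC at 10 μM for 24 h. Lysates run on western blot; IDO1 bands quantified by densitometry and expressed as percent of normalized IDO1 protein level.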
# [7] = target: T1, Protein cereblon/Indoleamine 2,3-dioxygenase 1; test: Protac activity at IDO1/CRBN in human U87 cells assessed as decrease in phosphorylated p65 in nucleus at 1 to 10 uM measured after 24 hrs by Western blot analysis; format: cell-based; conditions: dose 1-10 µM
# In short: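 Cytoplasmic and nuclear fractions prepared from U87 cells after 24 h treatment with DMSO or compound. Fractions blotted for IDO1, phospho-p65 and total p65, with HDAC2 as nuclear marker and tubulin as cytoplasmic marker.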
# [8] = Drug uptake in C57BL/6 mouse intestine at 50 mg/kg, ip treated 5 days/week for 3 weeks by LC/MS/MS analysis; format: ADME, organism-based; conditions: in vivo, 504 h
# [9] = Drug uptake in C57BL/6 mouse liver at 50 mg/kg, ip treated 5 days/week for 3 weeks by LC/MS/MS analysis; format: ADME, organism-based; conditions: in vivo, 504 h
# [10] = Half life in C57BL/6 mouse brain at 25 mg/kg, ip; format: ADME, organism-based
# [11] = target: T1, Protein cereblon/Indoleamine 2,3-dioxygenase 1; test: Protac activity at IDO1/CRBN in IFNgamma-stimulated human PC-3 cells assessed as IDO1 degradation by measuring decrease in intracellular protein level measured after 24 hrs by Western blotting analysis; format: cell-based; conditions: dose 1-10 µM, DDE = dose-dependent effect
# [12] = target: T1, Protein cereblon/Indoleamine 2,3-dioxygenase 1; test: Protac activity at CRBN/IDO1 non-enzyme mediated NF-kappaB signal in IFNgamma-stimulated human U87 cells assessed as decrease in p65 phosphorylation at 0.1 to 10 uM measured after 24 hrs Western blotting assay; format: cell-based; conditions: dose 0.1-10 µM
# In short: as §1
# [13] = target: T1, Protein cereblon/Indoleamine 2,3-dioxygenase 1; test: Protac activity at CRBN/IDO1 in IFNgamma-stimulated human GBM43 cells assessed as decrease in kynurenine level measured after 24 hrs by Ehrlich's test; format: cell-based; conditions: GBM43 cell, DDE = dose-dependent effect
# In short: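 U87 or GBM43 cells given compound together with 50 ng/mL IFNγ for 24 h. Supernatant kynurenine was measured with Ehrlich's reagent. Cells cultured without IFNγ served as control.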
# [14] = target: T1, Protein cereblon/Indoleamine 2,3-dioxygenase 1; test: Protac activity at CRBN/IDO1-HA expressed in human U87 cells assessed as IDO1 degradation in intracellular nuclear compartment measured at 1 to 10 uM after 24 hrs by Western blotting analysis; format: subcellular; conditions: Nucleus, dose 1-10 µM
# [15] = Toxicity in C57BL/6 mouse assessed as body weight change at 10 to 100 mg/kg, ip treated 5 days/week for 3 weeks; format: organism-based; conditions: in vivo, 504 h, dose 10-100 mg/kg
# In short: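 Male C57BL/6 mice dosed ip with vehicle or compound at 10, 25, 50 or 100 mg/kg, 5 days/week for 3 weeks. Body weight recorded every 2–3 days. n = 3 mice/dose, mean ± SEM.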
# [16] = Cmax in C57BL/6 mouse brain at 25 mg/kg, ip; format: ADME, organism-based; set-up: dose 25 mg/kg, route ip
# [17] = target: T1, Protein cereblon/Indoleamine 2,3-dioxygenase 1; test: Protac activity at IDO1/CRBN in IFNgamma-stimulated human CD18 cells assessed as IDO1 degradation by measuring decrease in intracellular protein level measured after 24 hrs by Western blotting analysis; format: cell-based; conditions: CD18 cell, DDE = dose-dependent effect
# [18] = target: T1, Protein cereblon/Indoleamine 2,3-dioxygenase 1; test: Protac activity at CRBN/IDO1-FLAG expressed in human U87 cells assessed as IDO1 degradation in intracellular nuclear compartment measured at 1 to 10 uM after 24 hrs by Western blotting analysis; format: subcellular; conditions: Nucleus, dose 1-10 µM
# [19] = target: T1, Protein cereblon/Indoleamine 2,3-dioxygenase 1; test: Protac activity at IDO1/CRBN in IFNgamma-stimulated human SK-OV-3 cells assessed as IDO1 degradation by measuring decrease in intracellular protein level measured after 24 hrs by Western blotting analysis; format: cell-based; conditions: dose 1-10 µM, DDE = dose-dependent effect
# [20] = target: T1, Protein cereblon/Indoleamine 2,3-dioxygenase 1; test: Protac activity at CRBN/IDO1-HA expressed in human U87 cells assessed as IDO1 degradation measured at 1 to 10 uM after 24 hrs by Western blotting analysis; format: cell-based; conditions: dose 1-10 µM
# [21] = target: T1, Protein cereblon/Indoleamine 2,3-dioxygenase 1; test: Protac activity at CRBN/IDO1-HA expressed in human U87 cells assessed as IDO1 degradation in intracellular cytoplasmic compartment measured at 1 to 10 uM after 24 hrs by Western blotting analysis; format: subcellular; conditions: Cytoplasm, dose 1-10 µM
# [22] = target: T1, Protein cereblon/Indoleamine 2,3-dioxygenase 1; test: Protac activity at IDO1/CRBN in IFNgamma-stimulated human U87 cells assessed as IDO1 degradation by measuring decrease in protein level measured after 24 hrs by Western blotting analysis; format: cell-based; conditions: dose 0.1-10 µM, DDE = dose-dependent effect
# In short: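 U87 cells given human IFNγ 50 ng/mL for 24 h to induce IDO1, then PROTAC over a dose range starting at 0.01 μM and rising to 30 μM for 24 h. Western blot read-out. IDO1 band densitometry normalized to untreated samples and fitted to give DC50, the concentration giving 50% IDO1 degradation. n = 3 independent experiments, mean ± SEM.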
compound,measurement,setting,value
C[C@@H](C(=O)Nc1ccc(OC2CCN(C(=O)CCOCCOCCNc3cccc4c3C(=O)N(C3CCC(=O)NC3=O)C4=O)CC2)cc1)[C@H]1CC[C@@H](c2ccnc3ccc(F)cc32)CC1 (stereo partly drawn),inhibition,Ido1/Crbn (Mus musculus),Active
same,Activity,[1],Active
same,Drug uptake,[2],Active
same,Kd,[3],640 nM
same,Activity,[4],Active
same,inhibition,[5],Active
same,Activity,[6],94%
same,Activity,[7],Active
same,Drug uptake,[8],Active
same,Drug uptake,[9],Active
same,half-life,[10],8.3 h
same,Activity,[11],Dde
same,Activity,[12],Active
same,inhibition,[13],Dde
same,Activity,[14],Active
same,Activity,[15],Non-Toxic
same,Cmax,[16],2000 nM
same,Activity,[17],Dde
same,Activity,[18],Active
same,Activity,[19],Dde
same,Activity,[20],Active
same,Activity,[21],Active
same,Activity,[22],Dde
